Results: ChEMBL document CHEMBL5512642, “Novel triterpenoid pyrones, phthalimides and phthalates are selectively cytotoxic in CCRF-CEM cancer cells - Synthesis, potency, and mitochondrial mechanism of action” (Eur J Med Chem, 2024)
Active and inactive are the calls of the source. No cut-off for these calls is given here.

Key:
[1] = system: CCRF-CEM; assay: Cytotoxicity against human CCRF-CEM cells assessed as reduction in cell viability incubated for 72 hrs by MTS assay; type: functional, cell-based
[2] = system: CEM-DNR; assay: Cytotoxicity against human CEM-DNR cells assessed as reduction in cell viability incubated for 72 hrs by MTS assay; type: functional, cell-based
[3] = system: K562; assay: Cytotoxicity against human K562 cells assessed as reduction in cell viability incubated for 72 hrs by MTS assay; type: functional, cell-based; settings: K562, 72 h
[4] = Cytotoxicity against human K562-Tax cells assessed as reduction in cell viability incubated for 72 hrs by MTS assay; type: functional, cell-based
[5] = system: A549; assay: Cytotoxicity against human A549 cells assessed as reduction in cell viability incubated for 72 hrs by MTS assay; type: functional, cell-based; settings: A549, 72 h
[6] = system: HCT-116; assay: Cytotoxicity against human HCT-116 cells assessed as reduction in cell viability incubated for 72 hrs by MTS assay; type: functional, cell-based; settings: HCT-116, 72 h
[7] = system: HCT 116 TP53(-/-); assay: Cytotoxicity against human HCT116-p53-null cells assessed as reduction in cell viability incubated for 72 hrs by MTS assay; type: functional, cell-based
[8] = system: U2OS; assay: Cytotoxicity against human U2OS cells assessed as reduction in cell viability incubated for 72 hrs by MTS assay; type: functional, cell-based
[9] = Cytotoxicity against human BJ cells assessed as reduction in cell viability incubated for 72 hrs by MTS assay; type: toxicity, cell-based
[10] = Cytotoxicity against human MRC5 cells assessed as reduction in cell viability incubated for 72 hrs by MTS assay; type: toxicity, cell-based
[11] = Stability in human plasma assessed as compound remaining measured 15 mins by RF-MS analysis; type: ADME, cell-free; settings: read-out: Stability
How it was run: (§1)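 Compounds incubated in human plasma in vitro for up to 2 h. Percent remaining sampled at 15, 30, 60 and 120 min. Run in triplicate.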

[12] = Stability in human plasma assessed as compound remaining measured 30 mins by RF-MS analysis; type: ADME, cell-free; settings: read-out: Stability; how it was run: as §1
[13] = Stability in human plasma assessed as compound remaining measured 60 mins by RF-MS analysis; type: ADME, cell-free; settings: read-out: Stability; how it was run: as §1
[14] = Stability in human plasma assessed as compound remaining measured 120 mins by RF-MS analysis; type: ADME, cell-free; settings: read-out: Stability; how it was run: as §1
[15] = Plasma protein binding in human assessed as fraction bound at 10 uM by rapid equilibrium dialysis based RF-MS analysis; type: ADME, cell-free; settings: read-out: PPB (converted)
How it was run: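 Human plasma protein binding measured by equilibrium dialysis and reported as percent fraction bound. Run in triplicate.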

[16] = Apparent permeability of the compound in MDCK-MDR1 cells at 10 uM incubated for 1 hr by RF-MS analysis; type: ADME, cell-based, Canis lupus familiaris; settings: dog
How it was run: (§2)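 Caco-2 and MDCK-MDR1 monolayers; transport measured in both directions, apical→basolateral and basolateral→apical. Efflux ratio taken from the two directions; ER > 2 counted as active efflux. Compound recovery reported. Cell-based permeability runs done in duplicate.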

[17] = Efflux ratio of apparent permeability across basolateral to apical side over apical to basolateral side in MDCK-MDR1 cells; type: ADME, cell-based, Canis lupus familiaris; settings: dog; how it was run: as §2
[18] = Apparent permeability of the compound across apical to basolateral side in MDCK-MDR1 cells assessed as compound recovery at 10 uM incubated for 1 hr by RF-MS analysis; type: ADME, cell-based, Canis lupus familiaris; settings: dog, read-out: Activity; how it was run: as §2
[19] = Metabolic stability in human liver microsomes assessed as compound remaining at measured at 15 mins in presence of NADPH by RF-MS analysis; type: ADME, Microsome; settings: read-out: Stability
How it was run: (§3)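 Human liver microsomes with NADPH cofactor to assess phase I oxidation. Compound remaining sampled at 15, 30 and 60 min; intrinsic clearance derived and categorized. Run in triplicate.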

[20] = Metabolic stability in human liver microsomes assessed as compound remaining at measured at 30 mins in presence of NADPH by RF-MS analysis; type: ADME, Microsome; settings: read-out: Stability; how it was run: as §3
[21] = Metabolic stability in human liver microsomes assessed as compound remaining at measured at 60 mins in presence of NADPH by RF-MS analysis; type: ADME, Microsome; settings: read-out: Stability; how it was run: as §3
[22] = Apparent permeability of the compound in human Caco-2 cells; type: ADME, cell-based; how it was run: as §2
[23] = Efflux ratio of apparent permeability across basolateral to apical side over apical to basolateral side in human Caco-2 cells; type: ADME, cell-based; how it was run: as §2
[24] = Apparent permeability of the compound across apical to basolateral side in human Caco-2 cells assessed as compound recovery; type: ADME, cell-based; settings: read-out: Activity; how it was run: as §2
[25] = system: CCRF-CEM; assay: Induction of apoptosis in human CCRF-CEM cells assessed as viable cells at 1 time IC50 incubated for 24 hrs by Annexin V and propidium iodide staining based flow cytometry analysis (reference value: 98%); type: functional
[26] = system: CCRF-CEM; assay: Induction of apoptosis in human CCRF-CEM cells assessed as early apoptotic cells at 1 time IC50 incubated for 24 hrs by Annexin V and propidium iodide staining based flow cytometry analysis (reference value: 1.4%); type: functional
[27] = system: CCRF-CEM; assay: Induction of apoptosis in human CCRF-CEM cells assessed as late apoptotic cells at 1 time IC50 incubated for 24 hrs by Annexin V and propidium iodide staining based flow cytometry analysis (reference value: 0.5%); type: functional
[28] = system: CCRF-CEM; assay: Induction of apoptosis in human CCRF-CEM cells assessed as necrotic cells at 1 time IC50 incubated for 24 hrs by Annexin V and propidium iodide staining based flow cytometry analysis (reference value: 0.1%); type: functional
[29] = system: CCRF-CEM; assay: Induction of apoptosis in human CCRF-CEM cells assessed as viable cells at 5 time IC50 incubated for 24 hrs by Annexin V and propidium iodide staining based flow cytometry analysis (reference value: 98%); type: functional
[30] = system: CCRF-CEM; assay: Induction of apoptosis in human CCRF-CEM cells assessed as early apoptotic cells at 5 time IC50 incubated for 24 hrs by Annexin V and propidium iodide staining based flow cytometry analysis (reference value: 1.4%); type: functional
[31] = system: CCRF-CEM; assay: Induction of apoptosis in human CCRF-CEM cells assessed as late apoptotic cells at 5 time IC50 incubated for 24 hrs by Annexin V and propidium iodide staining based flow cytometry analysis (reference value: 0.5%); type: functional
[32] = system: CCRF-CEM; assay: Induction of apoptosis in human CCRF-CEM cells assessed as necrotic cells at 5 time IC50 incubated for 24 hrs by Annexin V and propidium iodide staining based flow cytometry analysis (reference value: 0.; type: functional
[33] = system: CCRF-CEM; assay: Induction of apoptosis in human CCRF-CEM cells assessed as reduction in caspase-3 expression at 5 time of IC50 incubated for 24 hrs by Western blot analysis; type: functional, cell-based
How it was run: (§4)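 Lysate 20 µg protein per lane on SDS-PAGE, transferred to nitrocellulose, blocked in 5% BSA/TBS-Tween. Probed overnight at 4 °C with anti-caspase-3, Bcl-2, Bcl-XL, β-actin, then HRP secondary 1 h. ECL chemiluminescence detection.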

[34] = system: CCRF-CEM; assay: Induction of apoptosis in human CCRF-CEM cells assessed as reduction in Bcl-2 expression at 5 time of IC50 incubated for 24 hrs by Western blot analysis; type: functional, cell-based; how it was run: as §4
[35] = system: CCRF-CEM; assay: Induction of apoptosis in human CCRF-CEM cells assessed as reduction in Bcl-XL expression at 5 time of IC50 incubated for 24 hrs by Western blot analysis; type: functional, cell-based; how it was run: as §4
[36] = system: CCRF-CEM; assay: Induction of mitochondrial membrane potential loss in human CCRF-CEM cells assessed as cells with depolarized mitochondria (P2 gate) by measuring green fluorescence intensity at 1 time IC50 incubated for 24 hrs by JC-1 staining based flow cytometry (reference value: 2.1%)
[37] = system: CCRF-CEM; assay: Induction of mitochondrial membrane potential loss in human CCRF-CEM cells assessed as cells with depolarized mitochondria (P2 gate) by measuring green fluorescence intensity at 5 time IC50 incubated for 24 hrs by JC-1 staining based flow cytometry (reference value: 2.1%)
[38] = system: CCRF-CEM; assay: Antimitotic activity against human CCRF-CEM cells assessed as decrease in cell division at 5 times of IC50; type: functional, cell-based
How it was run: (§5)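 Mitotic fraction scored with the pH3 Ser10 marker and DNA synthesis with BrdU incorporation. For transcription, cells received a short BrU pulse after the 24 h pre-incubation. Read by flow cytometry against untreated cells.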

[39] = system: CCRF-CEM; assay: Antiproliferative activity against human CCRF-CEM cells assessed as inhibition of RNA synthesis at 5 time of IC50 by BrdU incorporation assay; type: functional, cell-based; settings: in the assay text read “BrU incorporation assay” for “BrdU incorporation assay”; how it was run: as §5

| Structure (SMILES) | IC50 [1] | IC50 [2] | IC50 [3] | IC50 [4] | IC50 [5] | IC50 [6] | IC50 [7] | IC50 [8] | IC50 at 72 h [9] | IC50 at 72 h [10] | remaining at 0.25 h [11] | remaining at 0.5 h [12] | remaining at 1 h [13] | remaining at 2 h [14] | fraction unbound at 10 µM [15] | Papp at 1 h, 10 µM [16] | efflux ratio [17] | recovery at 1 h, 10 µM [18] | remaining at 0.25 h [19] | remaining at 0.5 h [20] | other results |
| --- | --- | --- | --- | --- | --- | --- | --- | --- | --- | --- | --- | --- | --- | --- | --- | --- | --- | --- | --- | --- | --- |
| C[C@H]1[C@H](C)CC[C@]2(C(=O)O)CC[C@]3(C)C(=CC[C@@H]4[C@@]5(C)CC6=C(C7C(=O)N(c8ccccc8)C(=O)C7C=C6C(F)(F)F)C(C)(C)[C@@H]5CC[C@]43C)[C@H]12 (stereo partly drawn) | 4.3 µM | > 50 µM | 21 µM | 23 µM | 18 µM | 13 µM | 12 µM | 19 µM | 10 µM | > 50 µM | 102% | 99.6% | 102% | 94.2% | 0.292 | 0.33 ×10⁻⁶ cm/s | 8.17 | 60.5% | 82% | 64% | remaining at 1 h [21]: 45%; Papp [22]: 0.12 ×10⁻⁶ cm/s; efflux ratio [23]: 41.8; recovery [24]: 69.2%; Activity [25]: 93.6%; Activity [26]: 3.6%; Activity [27]: 2.8%; Activity [28]: 0%; Activity [29]: 82.2%; Activity [30]: 10.9%; Activity [31]: 6.9%; Activity [32]: 0%; Activity [33]: Active; Activity [34]: Active; Activity [35]: Active; Activity [36]: 0.6%; Activity [37]: 11.8% |
| C=C(C)[C@@H]1CC[C@]2(C(=O)O)CC[C@]3(C)[C@H](CC[C@@H]4[C@@]5(C)Cc6c(C(F)(F)F)cc(C(=O)OC)c(C(=O)OC)c6C(C)(C)[C@@H]5CC[C@]43C)[C@@H]12 | 3.8 µM | > 50 µM | 18 µM | > 50 µM | 18 µM | 23 µM | 13 µM | 17 µM | > 50 µM | > 50 µM | 103% | 96.7% | 96.2% | 93.8% | 0.184 | 4.46 ×10⁻⁶ cm/s | 6.95 | 71.2% | 91% | 102% | remaining at 1 h [21]: 76%; Papp [22]: 1.73 ×10⁻⁶ cm/s; efflux ratio [23]: 5.62; recovery [24]: 75.8%; Activity [25]: 92.9%; Activity [26]: 4.3%; Activity [27]: 2.8%; Activity [28]: 0%; Activity [29]: 87.3%; Activity [30]: 8.5%; Activity [31]: 4.2%; Activity [32]: 0%; Activity [38]: Active; Activity [34]: Active; Activity [35]: Active; Activity [36]: 2.4%; Activity [37]: 38.1% |
| C=C(C)[C@@H]1CC[C@]2(C(=O)O)CC[C@]3(C)[C@H](CC[C@@H]4[C@@]5(C)Cc6c(C(F)(F)F)cc(=O)oc6C(C)(C)[C@@H]5CC[C@]43C)[C@@H]12 | 4 µM | 7.8 µM | 22 µM | 10 µM | 16 µM | 13 µM | 15 µM | 18 µM | > 50 µM | 28 µM | 99.9% | 99.2% | 102% | 93.6% | 0.135 | 0.14 ×10⁻⁶ cm/s | 26 | 70.7% | 100% | 86% | remaining at 1 h [21]: 70%; Papp [22]: 0.04 ×10⁻⁶ cm/s; efflux ratio [23]: 28.4; recovery [24]: 104%; Activity [25]: 90.9%; Activity [26]: 5.3%; Activity [27]: 3.7%; Activity [28]: 0.1%; Activity [29]: 51.2%; Activity [30]: 17.3%; Activity [31]: 31.5%; Activity [32]: 0%; Activity [38]: Active; Activity [33]: Active; Activity [34]: Active; Activity [35]: Active; Activity [39]: Active; Activity [36]: 4.4%; Activity [37]: 30.2% |
